Consider eleven compounds from ChEMBL document CHEMBL4219162, “Adamantane amine-linked chloroquinoline derivatives as chloroquine resistance modulating agents in Plasmodium falciparum” (Bioorg Med Chem Lett, 2018).

Data set [1] has as its system CHO. Description: Cytotoxicity against CHO cells by MTT assay. It is filed as cell-based. Particulars: Cricetulus griseus. In outline:
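Chinese hamster ovary cell growth and survival read by viable-cell reduction of yellow MTT to purple-blue formazan. IC50 derived. Emetine served as the cytotoxic reference drug.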
(Tetrazolium dyes change colour on reduction, which living cells bring about.)

Data set [2] has as its system Plasmodium falciparum. Kind of data set: Antimalarial activity against chloroquine-resistant Plasmodium falciparum K1 infected in normal type A human erythrocytes incubated for 72 hrs by spectrophotometry based parasite lactate dehydrogenase assay. Particulars: K1, 72 h. The class given is functional, organism-based. In outline: (§1)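 Modified parasite lactate dehydrogenase (pLDH) assay run in parallel on CQ-sensitive NF54 and CQ-resistant K1 strains, with chloroquine as positive control. […], 37 °C, and the readout gave IC50.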

Data set [3] in a line: Reversal modification index, ratio of IC50 for chloroquine-resistant Plasmodium falciparum K1 infected in normal type A human erythrocytes to IC50 for chloroquine-sensitive Plasmodium falciparum NF54 infected in normal type A human erythrocytes relative to […]. It is filed as functional. In outline: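 Reversal modification index taken as the resistance index (IC50 K1/IC50 NF54) of each compound relative to the resistance index of chloroquine.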

Data set [4] is described as follows: Resistance index, ratio of IC50 for chloroquine-resistant Plasmodium falciparum K1 infected in normal type A human erythrocytes to IC50 for chloroquine-sensitive Plasmodium falciparum NF54 infected in normal type A human erythrocytes. The class given is functional. In outline: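 Resistance index computed as IC50 against K1 divided by IC50 against NF54, both from the pLDH assay.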

Data set [5] relates to Plasmodium falciparum. Description: Antimalarial activity against chloroquine-sensitive Plasmodium falciparum NF54 infected in normal type A human erythrocytes incubated for 72 hrs by spectrophotometry based parasite lactate dehydrogenase assay. It is filed as functional, organism-based. The note with it: NF54, 72 h. In short, it runs like this:
as §1

Data set [6] relates to Plasmodium falciparum. Description: Potency index, ratio of IC50 for […] to IC50 for test compound for antimalarial activity against chloroquine-resistant Plasmodium falciparum K1 infected in normal type A human erythrocytes incubated for 72 hrs by spectrophotometry based parasite lactate dehydrogenase assay. It is filed as functional.
A short description of data set [7]: Selectivity index, ratio of IC50 for CHO cells to IC50 for chloroquine-resistant Plasmodium falciparum K1 infected in normal type A human erythrocytes. The class given is toxicity, cell-based. The note with it: Chinese hamster; read-out: Ratio IC50. In outline:
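Selectivity index computed as IC50 in Chinese hamster ovary cells, measured by MTT reduction to formazan, divided by IC50 against K1 from the pLDH assay.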

The nature of data set [8]: Aqueous stability of the compound in pH 4.5 HEPES-buffer at 1 mg/ml at 37 degC after 72 hrs by UV spectroscopic method. It is filed as physicochemical. The note with it: pH 4.5, 72 h. In outline: (§2)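 Test compound at 1 mg/ml in aqueous HEPES-containing buffer, held at 37 °C for 72 h to check for degradation. pH 7.4 matches the pLDH antimalarial assay medium. pH 4.5 approximates the parasite's acidic digestive vacuole. Conditions mirror the pLDH assay procedure.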

A short description of data set [9]: Aqueous stability of the compound in pH 7.4 HEPES-buffer at 1 mg/ml at 37 degC after 72 hrs by UV spectroscopic method. It is filed as physicochemical. The note with it: pH 7.4, 72 h. In outline: as §2

The structures appear in SMILES notation. Bounds are passed on as bounds.

For `Clc1ccc2c(NCCN=C3C4CC5CC(C4)CC3C5)ccnc2c1`, the values for the 50% inhibitory concentration (IC50) in data set [1], in data set [2] and in data set [5] were 98.5 µM, 0.0938 µM and 0.0263 µM, respectively. The entries for the “Ratio IC50” value in [3], in data set [4] and in data set [6] were 10.8, 3.56 and 3 - 4, respectively. In addition, in data set [7], the selectivity ratio was determined as 1050.

Take `CCN(CC)CCCC(C)Nc1ccnc2cc(Cl)ccc12` (centres undefined) [CHLOROQUINE]: the IC50 (as a rule, the concentration that gives 50% inhibition) in data set [1] was determined as 57.8 µM.

As to `OC12CC3CC(CC(C3)N1CCCCNc1ccnc3cc(Cl)ccc13)C2`, the IC50 in [1] was 37.9 µM; in [2], 0.198 µM; in [5], 0.0339 µM. Besides, the “Ratio IC50” value stood at 6.59 in data set [3] and 5.84 in [4]. For the same compound, the selectivity ratio in [7] was determined as 191.

Regarding `OC12CC3CC(CC(C3)N1CCCCCCNc1ccnc3cc(Cl)ccc13)C2`, the IC50 in [1] worked out at 80.8 µM; in [2], 0.284 µM; in data set [5], 0.113 µM. Also, the “Ratio IC50” value in data set [3] is recorded as 10.09; in data set [4], 3.81. Besides, the selectivity ratio in data set [7] was determined as 285.

For `OC12C3C4CC5C6C4C1C6C(C53)N2CCNc1ccnc2cc(Cl)ccc12` (centres undefined), the IC50 stood at 0.0726 µM in [2] and 0.00984 µM in data set [5]. Moreover, the “Ratio IC50” value in [3] is reported as 5.22; in data set [4] it was 7.36. Further, in [7], the selectivity ratio amounted to 131.

Turning to `OC12CC3CC(CC(C3)N1CCCNc1ccnc3cc(Cl)ccc13)C2`, the IC50 in data set [1] came out at 45.2 µM; in [2] it was 0.0968 µM; in data set [5] it was 0.0223 µM. In addition, the results for the “Ratio IC50” value in data set [3], in data set [4] and in [6] were 8.86, 4.34 and 3 - 4, respectively. The selectivity ratio in data set [7] stood at 467.

`CC[C@H]1CN2CCc3cc(OC)c(OC)cc3[C@@H]2C[C@@H]1C[C@H]1NCCc2cc(OC)c(OC)cc21` [EMETINE]: 0.13 µM corresponded to half-maximal inhibition in data set [1] (IC50).

For the compound `Clc1ccc2c(NCCCN=C3C4CC5CC(C4)CC3C5)ccnc2c1`, the IC50 in [1] was 66.4 µM; in data set [2] it was 0.192 µM; in data set [5], 0.005 µM. In addition, the “Ratio IC50” value in data set [3] was 2.4. The Stability entry is “Unstable” in data set [8] and “Stable” in data set [9]. In addition, in [7], the selectivity ratio was found to be 346.

Consider `OC12CC3CC(CC(C3)N1CCNc1ccnc3cc(Cl)ccc13)C2`, for which the IC50 in [1] was over 279 µM; in data set [2], 0.0989 µM; in data set [5], 0.0469 µM. Further, the “Ratio IC50” value in data set [3] is recorded as 18.23; in data set [4] it was 2.11; in data set [6], 3 - 4. In addition, the selectivity ratio in [7] is over 2820.

Consider `Clc1ccc2c(NCCCCN=C3C4CC5CC(C4)CC3C5)ccnc2c1`, for which the IC50 in [1] was 57.1 µM; in data set [2], 0.784 µM; in data set [5] it was 0.108 µM. The “Ratio IC50” value is reported as 5.32 in [3] and 7.23 in data set [4]. Besides, the selectivity ratio in [7] was 73.

`Clc1ccc2c(NCCCCCCN=C3C4CC5CC(C4)CC3C5)ccnc2c1`: the results for the IC50 in data set [1], in data set [2] and in [5] were over 103 µM, 1.58 µM and 0.113 µM, respectively. Further, the “Ratio IC50” value was found to be 2.74 in data set [3] and 14.02 in [4]. Besides, the selectivity ratio in [7] amounted to 104.
